We go through 13 compounds from ChEMBL document CHEMBL1155807, “Synthesis, biological evaluation, and enzyme docking simulations of 1,5-diarylpyrrole-3-alkoxyethyl ethers as selective cyclooxygenase-2 inhibitors endowed with anti-inflammatory and antinociceptive activity” (J Med Chem, 2008).

Active and inactive are the calls of the source.

The test system of assay [1] is J774. The assay can be described thus: Selectivity index, ratio of IC50 for mouse COX1 in mouse J774 cells to IC50 for mouse COX2 in LPS-stimulated mouse J774 cells. The format is cell-based. A digest of the protocol:
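The ratio is IC50(COX-1)/IC50(COX-2), both from J774 cells. For COX-1, cells were given a 15 min compound pretreatment and then 15 µM arachidonic acid for 30 min. For COX-2, cells were exposed to LPS (10 µg/mL) for 24 h with compound. In both, PGE2 was measured by radioimmunoassay and IC50 came from a sigmoidal fit of the means of three experiments.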

Assay [2] addresses T1, Prostaglandin G/H synthase 2 (Mus musculus, UniProt Q05769).
T1 sequence (Q05769 whole entry): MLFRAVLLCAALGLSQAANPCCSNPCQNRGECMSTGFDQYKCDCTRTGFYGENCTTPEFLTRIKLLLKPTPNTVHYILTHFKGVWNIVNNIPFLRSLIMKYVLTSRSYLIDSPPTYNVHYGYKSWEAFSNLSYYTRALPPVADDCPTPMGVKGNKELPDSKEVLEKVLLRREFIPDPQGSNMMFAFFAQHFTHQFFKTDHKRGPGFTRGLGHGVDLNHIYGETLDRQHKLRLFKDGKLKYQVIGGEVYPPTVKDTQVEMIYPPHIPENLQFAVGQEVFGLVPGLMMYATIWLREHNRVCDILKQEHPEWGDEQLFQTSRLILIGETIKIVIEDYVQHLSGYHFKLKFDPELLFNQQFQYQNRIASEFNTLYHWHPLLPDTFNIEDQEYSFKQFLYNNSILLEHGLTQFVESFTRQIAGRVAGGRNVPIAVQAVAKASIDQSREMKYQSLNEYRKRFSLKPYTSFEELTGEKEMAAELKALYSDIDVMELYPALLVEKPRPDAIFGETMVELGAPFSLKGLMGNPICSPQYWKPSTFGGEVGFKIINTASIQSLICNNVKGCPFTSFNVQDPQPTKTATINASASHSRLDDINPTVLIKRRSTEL
As to the kind of experiment: Inhibition of mouse COX2 in LPS-stimulated mouse J774 cells assessed as PGE2 production by radioimmunoassay. The format is cell-based. A digest of the protocol:
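J774 cells in serum-free medium were stimulated with E. coli LPS (10 µg/mL) for 24 h to induce COX-2, with or without compound present. Supernatant PGE2 was measured by radioimmunoassay. Percent inhibition was taken against control; triplicate wells, mean of three experiments; IC50 from a variable-slope sigmoidal fit.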

Assay [3] concerns the target T2, Prostaglandin G/H synthase 1 (Mus musculus, UniProt P22437).
T2 sequence (P22437 whole entry): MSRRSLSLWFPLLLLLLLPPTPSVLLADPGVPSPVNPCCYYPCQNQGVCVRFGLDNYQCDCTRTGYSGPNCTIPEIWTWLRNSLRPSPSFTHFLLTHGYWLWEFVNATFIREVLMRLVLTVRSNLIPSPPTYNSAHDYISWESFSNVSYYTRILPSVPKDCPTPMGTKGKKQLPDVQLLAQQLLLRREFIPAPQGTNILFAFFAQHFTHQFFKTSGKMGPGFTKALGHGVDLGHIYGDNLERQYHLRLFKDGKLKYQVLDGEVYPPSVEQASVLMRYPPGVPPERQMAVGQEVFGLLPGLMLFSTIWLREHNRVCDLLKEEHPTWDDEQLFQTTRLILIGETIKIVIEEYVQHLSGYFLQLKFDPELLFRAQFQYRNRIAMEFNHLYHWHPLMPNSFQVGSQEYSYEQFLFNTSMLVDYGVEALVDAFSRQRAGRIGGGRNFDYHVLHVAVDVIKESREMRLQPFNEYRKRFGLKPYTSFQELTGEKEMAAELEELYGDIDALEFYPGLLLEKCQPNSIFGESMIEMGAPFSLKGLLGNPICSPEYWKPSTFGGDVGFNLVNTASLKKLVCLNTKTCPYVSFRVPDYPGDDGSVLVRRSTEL
As to the kind of experiment: Inhibition of mouse COX1 in mouse J774 cells assessed as PGE2 production by radioimmunoassay. Format: cell-based.

Assay [4] is filed under the species Homo sapiens. The assay can be described thus: Selectivity index, ratio of IC50 for human COX1 to IC50 for human COX2 by whole blood assay. A digest of the protocol:
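Human whole blood from three healthy donors (no NSAID for 2 weeks); compounds in DMSO at final 0.01–1000 µM. COX-2: heparinized blood from aspirin-pretreated donors (300 mg, 48 h) with LPS 10 µg/mL, 24 h, 37 °C; plasma PGE2 by RIA. COX-1: blood clotted 1 h, 37 °C; serum TXB2 by RIA. Mean % inhibition vs vehicle; IC50(COX-1)/IC50(COX-2).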

Assay [5] relates to Rattus norvegicus. As to the kind of experiment: Antiinflammatory activity against carrageenan-induced hyperalgesia in rat assessed as paw pressure at 20 mg/kg, po after 120 mins. Format: functional. An outline of the steps: (§1)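 Rats received carrageenan (0.1 mL, 1%) intraplantar 4 h before the test, then compound at 20 mg/kg po. Nociceptive threshold was measured with an analgesimeter (Leighton method) before and 30, 60 and 120 min after treatment, with a 250 g cutoff. Groups had 5-6 rats; mean ± SEM, ANOVA with Fisher's PLSD post hoc.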

Assay [6] has as its system Rattus norvegicus. The assay can be described thus: Antiinflammatory activity against carrageenan-induced edema in rat assessed as paw volume at 20 mg/kg, po […]. Format: functional. An outline of the steps:
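Carrageenan (0.1 mL of 1.0%) was injected intraplantar into Sprague-Dawley or Wistar rats (150-200 g). Compound was given po at 20 mg/kg 3 h 30 min after carrageenan. Right hind paw volume was measured by plethysmometer 4 h after carrageenan and compared with saline/carrageenan controls. Values are in mL, with 5-6 rats per group.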

In assay [7] the test system is Mus musculus. As to the kind of experiment: Antinociceptive activity against acetic acid-induced abdominal constriction in Swiss albino mouse assessed as reduction in number of writhes at 20 mg/kg, po. Further details: dose 20 mg/kg. The settings on record: Abdomen. The format is functional, organism-based. A digest of the protocol: (§2)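 Male Swiss albino mice (23-25 g) were dosed per os, with CMC as vehicle, 30 min before 0.6% acetic acid. Stretching movements were counted for 10 min, starting 5 min after acetic acid (Koster method). Results are mean ± SEM; ANOVA with Fisher's PLSD, versus vehicle-treated mice.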

In assay [8] the test system is Rattus norvegicus. As to the kind of experiment: Antiinflammatory activity against carrageenan-induced hyperalgesia in rat assessed as paw pressure at 20 mg/kg, po after 60 mins. The format is functional. An outline of the steps:
as §1

The subject of assay [9] is Rattus norvegicus. The assay can be described thus: Antiinflammatory activity against carrageenan-induced hyperalgesia in rat assessed as paw pressure at 20 mg/kg, po after 30 mins. Format: functional. An outline of the steps: as §1
Assay [10] relates to Mus musculus. As to the kind of experiment: Antinociceptive activity against acetic acid-induced abdominal constriction in Swiss albino mouse assessed as number of writhes at 20 mg/kg, po. The format is functional, Abdomen. An outline of the steps: as §2
Assay [11] relates to Mus musculus. The assay can be described thus: Antinociceptive activity against acetic acid-induced abdominal constriction in Swiss albino mouse assessed as number of writhes at 10 mg/kg, po. The format is functional, Abdomen. An outline of the steps:
as §2

In assay [12] the target is Prostaglandin G/H synthase 1 (Homo sapiens, UniProt P23219). As to the kind of experiment: Inhibition of COX1 in human whole blood allowed to clot assessed as TXB2 production.
Assay [13] addresses T3, Prostaglandin G/H synthase 2 (Homo sapiens, UniProt P35354).
T3 sequence (P35354 whole entry): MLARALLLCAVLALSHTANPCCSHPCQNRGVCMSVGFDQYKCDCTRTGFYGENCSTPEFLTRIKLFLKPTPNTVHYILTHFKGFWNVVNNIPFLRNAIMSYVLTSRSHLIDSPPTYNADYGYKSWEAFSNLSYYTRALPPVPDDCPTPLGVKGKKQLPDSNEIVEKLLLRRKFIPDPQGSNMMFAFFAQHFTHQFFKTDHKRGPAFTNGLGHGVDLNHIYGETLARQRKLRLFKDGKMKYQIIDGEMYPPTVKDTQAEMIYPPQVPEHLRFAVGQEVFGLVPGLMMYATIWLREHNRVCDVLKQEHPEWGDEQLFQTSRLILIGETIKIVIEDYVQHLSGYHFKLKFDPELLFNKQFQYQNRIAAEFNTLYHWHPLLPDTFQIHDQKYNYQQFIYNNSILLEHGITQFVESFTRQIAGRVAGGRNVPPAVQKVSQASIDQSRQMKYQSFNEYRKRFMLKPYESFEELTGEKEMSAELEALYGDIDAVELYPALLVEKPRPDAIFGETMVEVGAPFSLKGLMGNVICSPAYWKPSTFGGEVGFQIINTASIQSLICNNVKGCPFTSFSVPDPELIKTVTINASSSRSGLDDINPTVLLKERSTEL
As to the kind of experiment: Inhibition of COX2 in human whole blood assessed as effect on thrombin-induced TXB2 production. Format: tissue-based.

Prostaglandin G/H synthase 1 (Homo sapiens, UniProt P23219), sequence (P23219 whole entry): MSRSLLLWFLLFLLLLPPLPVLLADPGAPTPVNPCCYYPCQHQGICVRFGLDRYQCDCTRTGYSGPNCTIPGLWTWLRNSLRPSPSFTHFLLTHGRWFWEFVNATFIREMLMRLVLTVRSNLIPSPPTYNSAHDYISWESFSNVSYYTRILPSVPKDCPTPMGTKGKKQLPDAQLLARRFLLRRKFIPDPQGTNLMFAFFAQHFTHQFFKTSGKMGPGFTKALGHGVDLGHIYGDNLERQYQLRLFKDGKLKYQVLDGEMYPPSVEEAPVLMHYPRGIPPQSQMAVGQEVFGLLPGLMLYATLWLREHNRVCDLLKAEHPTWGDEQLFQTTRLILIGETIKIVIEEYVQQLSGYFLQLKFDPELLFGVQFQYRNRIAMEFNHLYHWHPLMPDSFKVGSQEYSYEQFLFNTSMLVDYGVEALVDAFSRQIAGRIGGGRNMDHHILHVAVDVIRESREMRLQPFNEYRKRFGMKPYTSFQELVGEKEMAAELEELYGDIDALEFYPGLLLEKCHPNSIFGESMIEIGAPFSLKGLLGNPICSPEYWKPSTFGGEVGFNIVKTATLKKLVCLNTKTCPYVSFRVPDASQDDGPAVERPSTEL

As for `COCCc1cc(-c2ccc(S(C)(=O)=O)cc2)n(-c2ccc(F)cc2)c1C`, the Ratio IC50 in assay [1] was above 5560. The IC50 in assay [2] is 18 nM; in assay [3], above 100000 nM.

On to `CCOCCc1cc(-c2ccc(S(C)(=O)=O)cc2)n(-c2ccc(C(F)(F)F)cc2)c1C`, for which the Ratio IC50 in assay [1] was above 1180. For the same compound, the IC50 in assay [2] is 85 nM; in [3], above 100000 nM.

`CS(=O)(=O)c1ccc(C2=C(c3ccccc3)C(=O)OC2)cc1`: in assay [4], the Ratio IC50 is above 200.

Take `CCCOCCc1cc(-c2ccc(S(C)(=O)=O)cc2)n(-c2ccc(F)cc2)c1C`: the Activity in assay [5] was found to be 52.7 g; in [6], 1.45 mL; in assay [8], 56.8 g; in [9], 52.4 g; in assay [10], 16.7; in assay [11], 38.1. In [7], the result was Active. The Ratio IC50 in assay [1] was above 3330. The 50% inhibitory concentration (IC50) is 30 nM in assay [2] and above 100000 nM in [3].

Take `COCCc1cc(-c2ccc(S(C)(=O)=O)cc2)n(-c2ccc(C(F)(F)F)cc2)c1C`: in [1], the Ratio IC50 is above 2040. In addition, the 50% inhibitory concentration (IC50) in assay [2] is 49 nM; in assay [3] it was above 100000 nM.

Turning to `CCOC(=O)Cc1cc(-c2ccc(S(C)(=O)=O)cc2)n(-c2ccc(C(F)(F)F)cc2)c1C`, the Ratio IC50 in [1] was above 1600.

For `CCCOCCc1cc(-c2ccc(S(C)(=O)=O)cc2)n(-c2ccc(C(F)(F)F)cc2)c1C`, the Ratio IC50 in assay [1] is above 909. Moreover, the results for the half-inhibitory concentration (IC50) in [2] and in assay [3] were 110 nM and above 100000 nM, respectively.

Consider `CCOC(=O)Cc1cc(-c2ccc(S(C)(=O)=O)cc2)n(-c2ccc(C)cc2)c1C`, for which the Ratio IC50 in assay [1] was above 208.

For `CCCOCCc1cc(-c2ccc(S(C)(=O)=O)cc2)n(-c2ccccc2)c1C`, the Activity worked out at 50.6 g in assay [5]; 1.41 mL in assay [6]; 59.4 g in assay [8]; 56.3 g in assay [9]; 13.6 in assay [10]; 27.43 in assay [11]. Also, the Ratio IC50 in assay [4] is 66; in assay [1], above 5560. Also, the IC50 in assay [12] was 86000 nM; in assay [13] it was 1300 nM; in assay [2] it was 18 nM; in assay [3], above 100000 nM. Further, the result in assay [7] was Active.

`CCOCCc1cc(-c2ccc(S(C)(=O)=O)cc2)n(-c2ccccc2)c1C`: the Activity in [5] was found to be 49.1 g; in assay [6], 1.37 mL; in [8], 53.8 g; in assay [9], 59.6 g; in assay [10], 11.4; in assay [11] it was 26.5. Moreover, the result in assay [7] was Active. For the same compound, in assay [1], the Ratio IC50 is above 6670. Moreover, the half-inhibitory concentration (IC50) is 15 nM in assay [2] and above 100000 nM in assay [3].

For `COCCc1cc(-c2ccc(S(C)(=O)=O)cc2)n(-c2ccccc2)c1C`, the Ratio IC50 in [1] was above 2080. Further, the IC50 in [2] was 48 nM; in assay [3] it was above 100000 nM.

For `CCOC(=O)Cc1cc(-c2ccc(S(C)(=O)=O)cc2)n(-c2ccccc2)c1C`, in [1], the Ratio IC50 is above 2500.

Consider `CCOCCc1cc(-c2ccc(S(C)(=O)=O)cc2)n(-c2ccc(F)cc2)c1C`, for which, in [1], the Ratio IC50 is above 2130. For the same compound, the half-maximal inhibitory concentration (IC50) is 47 nM in assay [2] and above 100000 nM in assay [3].
